# Sampled rows, rich in hits. Any-hit rate of the full collection: about 2.8%.
# PAFAH1B2 FP inh – inhibitors of human PAFAH1B2 | P68402 | recombinant PAFAH1B2, FP-rhodamine activity probe, fluorescence polarization | inhibition, % at 3.39 µM | 340,000 tested, 1.2% active | AID 492953;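 active = inhibition above the mean of all tested compounds plus 3 SD, cut at about 24% in these data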;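 note: 0% = enzyme with DMSO and 100% = wells lacking PAFAH1B2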
# Target sequence (P68402 whole entry, looked up): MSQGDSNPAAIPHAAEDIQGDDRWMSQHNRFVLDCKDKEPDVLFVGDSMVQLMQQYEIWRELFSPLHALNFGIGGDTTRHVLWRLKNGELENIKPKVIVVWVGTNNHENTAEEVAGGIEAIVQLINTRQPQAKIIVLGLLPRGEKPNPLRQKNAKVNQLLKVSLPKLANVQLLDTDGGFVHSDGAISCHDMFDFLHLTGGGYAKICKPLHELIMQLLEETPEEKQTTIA
# ARFGAP1 inhibitor – inhibits rat ARF GTPase activating protein 1; Arfgap1-stimulated ARF1 GTP hydrolysis, GDP FP detection; inhibition, % at 16.5 µM; 360,000 tested, 0.26% active; AID 651572;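 active = inhibition above a per-plate limit, mean inhibition of low control wells plus 3 SD, cut at about 25% in these data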;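 note: 0% = DMSO wells with enzyme and 100% = wells lacking Arfgap1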
#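 Replicates: Single well per compound | Assay system: Truncated rat Arfgap1 GAP domain | Control set: No-Arfgap1 wells (100%) versus DMSO full-reaction wells (0%) | Times: Enzyme reaction 120 min at 25 °C after 20 min preincubation | Reagent: Human ARF1(Δ1-17)-GTP substrate | Measured by: Tracer-displacement fluorescence polarization with EDTA stop, 620/688 nm | Measure: Percent inhibition of Arfgap1-stimulated GTP hydrolysis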
# PAFAH2 inh – inhibitors of human PAFAH2 | Q99487 | recombinant PAFAH2, FP-rhodamine activity probe, fluorescence polarization | inhibition, % at 3.39 µM | 340,000 tested, 0.99% active | AID 492956;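 active = inhibition above the mean over all tested compounds plus 3 SD, cut at about 30% in these data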;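 note: inhibitors block probe labeling of enzyme so polarization drops; 0% = enzyme with DMSO and 100% = wells lacking PAFAH2 protein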
# ASAP1 inh – ASAP1 ArfGAP inhibition | Q9ULH1 | ASAP1-stimulated ARF1 GTP hydrolysis, GDP FP detection | inhibition, % at 16.5 µM | 360,000 tested, 0.19% active; in the data active = inhibition above about 25%;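 note: 0% = vehicle with enzyme and substrate and 100% = no enzyme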
# pPAFAH inh – pPAFAH (human) enzyme inhibition; recombinant pPAFAH, FP-rhodamine probe fluorescence polarization; inhibition, % at 3.39 µM; 330,000 tested, 1.5% active; AID 463082;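 active = inhibition above the mean inhibition across the screen plus 3 SD, cut at about 25% in these data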;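 note: inhibitors block binding of the rhodamine activity-based probe so polarization drops; 0% = enzyme with DMSO and 100% = wells lacking pPAFAH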
# Target sequence (Q13093 whole entry, looked up): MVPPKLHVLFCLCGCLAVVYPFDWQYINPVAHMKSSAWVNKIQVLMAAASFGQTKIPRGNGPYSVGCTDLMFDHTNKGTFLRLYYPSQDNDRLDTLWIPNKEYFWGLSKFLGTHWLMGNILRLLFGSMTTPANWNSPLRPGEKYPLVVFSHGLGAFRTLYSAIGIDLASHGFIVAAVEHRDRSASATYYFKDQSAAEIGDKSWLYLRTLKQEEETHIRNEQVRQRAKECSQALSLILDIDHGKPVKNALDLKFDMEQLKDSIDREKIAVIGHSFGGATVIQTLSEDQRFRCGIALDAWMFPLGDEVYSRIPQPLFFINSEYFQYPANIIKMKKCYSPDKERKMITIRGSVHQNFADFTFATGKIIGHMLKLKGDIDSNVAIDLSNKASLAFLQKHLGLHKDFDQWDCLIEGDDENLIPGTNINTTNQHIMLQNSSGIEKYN
# PAFAH1B3 inh – inhibitors of human PAFAH1B3. Q15102. recombinant PAFAH1B3, FP-rhodamine probe, fluorescence polarization. inhibition, % at 3.39 µM. 340,000 tested, 0.28% active. AID 492972;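 active = inhibition above the screen-wide average of all tested compounds plus 3 SD, cut at about 25% in these data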;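 note: 0% = enzyme with DMSO only and 100% = wells lacking PAFAH1B3 protein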
# PAFAH2 confirm – PAFAH2 (human) inhibition, confirmed; 2,300 tested, 65% active; shares compounds with PAFAH2 inh; recombinant PAFAH2, FP-rhodamine activity probe, fluorescence polarization; inhibition, % at 3.39 µM;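 active = mean inhibition over three repeats above a set limit taken from the earlier primary screen, cut at about 30% in these data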;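 note: inhibitor blocks binding of rhodamine activity probe so polarization falls; 0% = enzyme with DMSO and 100% = wells lacking PAFAH2 protein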
# * = called active by the depositor; · = no result shown.
SMILES,PAFAH1B2 FP inh,ARFGAP1 inhibitor,PAFAH2 inh,ASAP1 inh,pPAFAH inh,PAFAH1B3 inh,PAFAH2 confirm
N#Cc1c(Cl)nsc1NC(=O)c1ccccc1,0,-2,2,2,2,-6,·
CSc1ccc(SC2CN(Cc3ccc(C)cc3)S(=O)(=O)C2)cc1 (centres undefined),·,9,·,15,·,·,·
Nc1c(N(CCO)C(=O)c2ccccc2OCc2ccccc2Cl)c(=O)[nH]c(=O)n1Cc1ccccc1,10,-5,10,3,·,2,·
COc1ccccc1CCn1cnc(-c2ccccc2OC)c1C(C)C,·,-2,·,4,·,·,·
CCCNC(=O)C1(C)CCN1C(=O)Cc1ccc(C(C)C)cc1 (centres undefined),·,0,·,-11,·,·,·
O=C1C=C(N2CCOCC2)c2cccc3cccc1c23,·,5,·,-1,·,·,·
CCn1nc(C(=O)Nc2cc(Cl)ccc2-n2cncn2)c2ccccc2c1=O,1,8,13,0,-9,7,·
Cc1[nH]c2ccc(C(=O)OCC(=O)Nc3cccc(S(N)(=O)=O)c3)cc2c1C,0,9,69*,6,2,-1,64*
COc1cc(C)c(NC(=O)COc2ccc3c(c2)OCO3)cc1C,0,3,-2,3,4,5,·
C/C=C/C(=O)OCC(=O)Nc1cccc(F)c1,-2,4,78*,-1,3,5,65*
Cc1cc(=O)oc2c3c(cc(OCC(=O)NCc4ccncc4)c12)OC(C)(C)CC3,7,9,23,5,10,6,·
CCN(CC)S(=O)(=O)c1ccc(O)c(C(=O)OCC(=O)Nc2ccc(OC(F)(F)F)cc2)c1,-1,15,38*,-6,20,8,28
O=C(OCC1CC(c2ccccc2)=NO1)c1ccco1 (centres undefined),-2,10,33*,-6,-7,8,24
COc1ccc(-n2c(SCC(=O)Nc3ccc4c(c3)OCO4)nc3ccccc3c2=O)cc1,2,-3,-18,3,-1,7,·
Cc1cc(C)c(-c2cc(NC(=O)COC(=O)c3ccc(CO)cc3)n(-c3ccccc3)n2)cc1C,-5,5,32*,6,3,-6,23
COC(=O)[C@@]12C[C@@H](CC(=O)NCc3cccc(C(F)(F)F)c3)C(=O)N(Cc3cccc4ccccc34)C1=CCC(C)(C)C2,·,11,·,4,·,·,·
O=C(c1cc(-c2ccc(Cl)cc2Cl)on1)N1CCN(C(=O)c2ccco2)CC1,1,6,65*,-4,9,-4,41*
COc1ccc(/C=C/C(=O)OCC(=O)NCCc2ccccc2)c(OC)c1,-2,0,76*,4,17,5,60*
CC(=O)Nc1ccc(-c2nc3ccccc3c(=O)o2)cc1,0,-1,-5,4,-6,5,·
Cc1ccc(C(=O)OCC(=O)Nc2ccc(F)c(Cl)c2)o1,1,-10,85*,-8,7,3,75*
O=C(COC(=O)c1ccc2ncsc2c1)NCc1ccc(Cl)cc1,5,2,39*,2,1,2,25
O=C(N/N=C/c1cc([N+](=O)[O-])ccc1O)C1CCCCC1,9,7,59*,-1,8,7,41*
Cc1cc(NC(=O)CSc2nnc(C)o2)no1,-1,10,4,4,2,-1,·
CCOc1ccccc1NC(=O)CSc1nnc(C2CC2)n1CC,2,1,-6,-2,-1,4,·
C=CCSc1nc(=O)n2ccccc2n1,1,5,13,9,1,3,·
SMILES,PAFAH1B2 FP inh,ARFGAP1 inhibitor,PAFAH2 inh,ASAP1 inh,pPAFAH inh,PAFAH1B3 inh,PAFAH2 confirm
CCOc1cccc(/C=N/NC(=S)Nc2ccccc2[N+](=O)[O-])c1O,5,0,45*,2,17,15,20
O=C(COC(=O)c1cccs1)NCCc1ccc(F)cc1,1,-3,55*,-3,·,-1,49*
COc1ccc(/C=C/C(=O)OCC(=O)NC2CC2)c(OC)c1,1,-11,83*,-10,4,10,79*
COc1cccc(NC(=O)COC(=O)C2CC2)c1,4,-8,69*,9,1,8,57*
O=C(NCc1ccccc1)c1ccc(NC(=O)C2CCCO2)cc1 (centres undefined),-2,-8,0,0,3,6,·
COc1ccc2nc(Nc3nc(CSc4nc5ccccc5s4)cc(=O)[nH]3)nc(C)c2c1,·,·,·,·,0,·,·
O=S1(=O)C[C@@H](N2CC[C@@H](O)C2)[C@H](COCc2ccccc2)N1,·,-4,·,13,·,·,·
O=C(N=C1SC2CS(=O)(=O)CC2N1c1ccc(Br)cc1)C1CCCO1 (centres undefined),1,-9,5,-1,7,3,·
O=C(Nc1ccsc1C(=O)O)c1ccc(Cl)cc1,8,10,31*,-6,-7,10,19
Cc1ccc(NC(=O)COC(=O)CCC2CCCC2)c(Br)c1,2,0,31*,-7,18,6,14
O=[N+]([O-])c1cc(S(=O)(=O)Oc2ccccc2)ccc1Cl,19,-7,9,-17,·,-36,·
COc1cccc(/C=N/NC(=O)c2ccc3nc[nH]c3c2)c1O,6,8,1,-8,8,3,·
O=c1oc(-c2ccccc2NS(=O)(=O)c2ccccc2)nc2ccccc12,5,-1,77*,0,-6,-1,67*
O=C(COC(=O)c1cncc(Br)c1)Nc1ccc2c(c1)OCO2,6,-3,23,-2,7,6,·
COc1ccc(/C=N/NC(=O)c2ccc(CSc3nc(C)cc(C)n3)cc2)cc1O,1,6,-13,-7,16,3,·
COc1ccc(CCNC(=O)c2ccc(=O)[nH]c2)cc1,3,3,3,-10,0,1,·
O=C(COC(=O)c1ccc(Cl)nc1)Nc1ccc2c(c1)CCC2,-8,-6,42*,-3,-2,10,32*
CC(=O)Nc1ccc(C(=O)OCC(=O)NC(=O)NC2CCCCC2)cc1,-2,-6,53*,-1,-2,5,39*
